High-throughput results (PubChem)
Compounds with a hit are over-represented: about 2.1% of the library has one in this group of screens.
M5 ag – CHRM5 agonism in calcium assay; CHO-K1 hM5 cells, Fluo-8 calcium fluorescence; 0% DMSO wells, 100% maximal acetylcholine response; 0.19% of 360,000 active; P08912; activation, % at 3 µM;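 active = activation above the run's mean over test compounds plus 3 SD, cut at about 23% in these data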;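 also: signal is peak over basal fluorescence ratio across the kinetic read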
CHRM5 antagonist – antagonists of human muscarinic M5 receptor (CHRM5) | AID 624040 | CHO-hM5 cells, Fluo-8 calcium fluorescence, ACh EC80 | P08912 | 0.59% of 360,000 active | inhibition, % at 3 µM;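 active = inhibition above a per-plate cutoff, the mean of that plate's test compounds plus 3 SD, cut at about 27% in these data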
CHRM1 PAM – potentiates human M1 receptor response to acetylcholine; CHO-K1 hM1, Fluo-8 calcium fluorescence, ACh EC20; 0% = ACh EC20, 100% = maximal ACh; activation, % at 3 µM; 0.088% of 360,000 active; in the data active = activation above about 19%, passing the limit was not always enough
Target sequence (P11229 whole entry, looked up): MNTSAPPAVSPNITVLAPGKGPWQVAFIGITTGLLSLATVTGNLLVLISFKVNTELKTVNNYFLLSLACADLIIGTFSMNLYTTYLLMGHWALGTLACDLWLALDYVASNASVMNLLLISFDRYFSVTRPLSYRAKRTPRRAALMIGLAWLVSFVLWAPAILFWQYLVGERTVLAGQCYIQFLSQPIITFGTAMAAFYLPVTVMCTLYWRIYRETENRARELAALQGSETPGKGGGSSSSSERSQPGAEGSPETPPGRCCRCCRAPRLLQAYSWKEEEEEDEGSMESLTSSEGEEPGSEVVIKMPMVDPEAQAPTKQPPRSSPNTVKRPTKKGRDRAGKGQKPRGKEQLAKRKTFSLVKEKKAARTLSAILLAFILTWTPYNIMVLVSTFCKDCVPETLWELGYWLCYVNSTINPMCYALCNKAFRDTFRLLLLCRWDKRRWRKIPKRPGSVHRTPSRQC
M1 antag – human CHRM1 antagonism. CHO-K1 hM1, Fluo-8 calcium fluorescence, ACh EC80 antagonist. inhibition, % at 3 µM. 1.3% of 360,000 active;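 active = percent inhibition above its own plate's cutoff, namely the mean of that plate's compound wells plus 3 SD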;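 also: peak over basal fluorescence ratio during 140 s after agonist addition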
M1 ag – activates human CHRM1 receptor; 0.33% of 360,000 active; AID 588814; CHO-K1 hM1, Fluo-8 calcium fluorescence, agonist mode; 0% DMSO, 100% acetylcholine EC100; activation, % at 3 µM; P11229;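 active = activation above the run's mean compound activation plus 3 SD, cut at about 16% in these data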;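 also: peak over basal fluorescence ratio within a 140 s kinetic read after compound addition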
M5 PAM – potentiates acetylcholine response at human M5 receptor | activation, % at 3 µM | AID 624038 | P08912 | CHO-K1 hM5, Fluo-8 calcium, ACh EC20 PAM; 0% = ACh EC20, 100% = ACh EC100 | 0.3% of 360,000 active;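 active = activation above the run cutoff, the mean activation of all test compounds plus 3 SD, cut at about 18% in these data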
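Test system: CHO-K1 hM5 cells / Doses: single-point, 3 µM nominal / Times: Post-acetylcholine fluorescence recording 140 s / Technique: Fluo-8 calcium fluorescence / Measure: Max/basal fluorescence ratio as % of EC20–EC100 ACh window / Benchmarks: low control EC20 acetylcholine (0%), high control EC100 acetylcholine (100%) / Replicates: one well per compound, no replicates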
Large screens that a line does not name were inactive.

NC(=O)c1nc(C(=O)N2CCN(c3ccccc3)CC2)c2ccccc2n1	M5 PAM 20
Cc1cc(C(=O)OCC(=O)NC2CCCCC2C)c2ccccc2n1 (configuration not stated)	none
O=C(CCCOc1ccc(Br)cc1)Nc1ccc(S(=O)(=O)N2CCOCC2)cc1	M1 antag 31.7
COc1ccccc1C(=O)Nc1ccnn1C1CCN(C(=O)c2ccoc2C)CC1	none
CCOC(=O)N1CCC(NCCNC(=O)c2ccc(F)c(F)c2)CC1	M1 antag 74, M1 ag 64
OC(COc1ccc(CNCCc2ccccc2F)cc1)CN1CCCCC1 (configuration not stated)	M1 antag 38.1
CN1CCN(C(=O)/C(=C/c2ccc(F)cc2)c2ccsc2)CC1	M1 antag 98.4
Cc1cc(S(=O)(=O)NCC(=O)O)ccc1F	none
O=C(CN1CCCC1)N1c2ccccc2Sc2ccc(Cl)cc21	CHRM5 antagonist 95.9, M1 antag 99.1
CCN1CCN(c2nc3c(c(=O)[nH]c(=O)n3C)n2CCSc2nc3ccccc3s2)CC1	M1 ag 29.9
OCCC1CN(Cc2c(F)cccc2Cl)CCN1C1CCCCC1 (configuration not stated)	none
CCOc1ccccc1NC(=O)COC(=O)COc1c(Cl)cc(Cl)c2ccc(C)nc12	CHRM5 antagonist 28, M5 PAM 34
CCCCN1C(=O)/C(=C/C=C2\Oc3ccccc3N2CC)SC1=S	M5 ag 48, M1 antag 43, M1 ag 28
CN(CCCNC(=O)c1cccc(N2CCCC2=O)c1)c1ccccc1	M1 antag 29.9
COCCCNCCOc1ccccc1-c1ccccc1	none
CC(=O)c1cccc(-c2ccnc3c2CC(C(=O)NCC2CC2)O3)c1 (configuration not stated)	none
C=CCN1C(=O)/C(=C\C=C2\N(C)c3ccccc3C2(C)C)SC1=S	none
O=[N+]([O-])c1ccc(COc2cccnc2)cc1	none
Cc1cc([N+](=O)[O-])nn1Cc1ccc(C(=O)N/N=C/c2ccc(O)cc2O)cc1	none
COc1ccccc1NC(=O)CN(c1ccccc1)S(=O)(=O)c1ccccc1	none
Cc1cccc2c(N=NC(=O)c3ccc(NS(=O)(=O)c4cccs4)cc3)c(O)[nH]c12	M1 antag 37
CCCCN1C(=N)N([C@@H](C)CN2CCC[C@H]2CN2C(N)=NC[C@@H]2Cc2ccccc2)C[C@H]1Cc1ccccc1	M1 antag 94
c1cc2c(cc1C1=NNC(=NC3CC3)SC1)OCCO2	CHRM5 antagonist 100
Cn1nc(C(F)(F)F)c(-c2ccccc2)c1N	none
NCC/C=C1/c2ccccc2CSc2ccccc21	CHRM5 antagonist 34, M1 antag 69
CCNCCC(=O)N1c2ccccc2Sc2ccc(C(F)(F)F)cc21	CHRM5 antagonist 99.8, M1 antag 100.0
CC(OC(=O)CC1CC2CCC1C2)C(=O)Nc1cccc(S(=O)(=O)N2CCOCC2)c1 (configuration not stated)	CHRM1 PAM 24.4
Cc1ccc(NC(=S)Nc2cccnc2)c(S(=O)(=O)N2CCCCC2)c1	none
COc1ccc(C2=NOC(Cn3nc(-c4ccccc4C)cc3C(=O)O)C2)cc1 (configuration not stated)	none
CCCCNC(=O)[C@H]1C[C@H]1[C@@H](O)[C@H](CO)NC(=O)[C@H](CC(C)C)NC(=O)OC(C)(C)C	none
O=C(Nc1nc(-c2ccccc2)cs1)c1ccc2c(=O)n3c(nc2c1)CCCCC3	M1 antag 33.3
Cc1ccc(S(=O)(=O)n2ccc3c2CCCC3=O)cc1	CHRM5 antagonist 37.4, M1 antag 54.1
Cc1ccc(S(=O)(=O)N2CCN(C(=O)C3CCN(c4ncnc5sc(C)c(C)c45)CC3)CC2)c(C)c1	CHRM1 PAM 29
CC1=CC(C)C(/C=N/N=C(N)N)C(C)C1 (configuration not stated)	M5 PAM 21
CCc1nc(SCC(=O)c2cc(C)ccc2C)n[nH]1	none
O=C(c1ccco1)N1CCN(CC2CC3C=CC2C3)CC1 (configuration not stated)	M1 antag 29.4
CCCCCCCC/C=C\CCCCCCCC(=O)NCCc1ccc(O)c(O)c1	M5 PAM 19.1
CCN1CCN(CCNC(=O)c2ccc3c(c2)N(Cc2ccc(F)cc2)C(=O)/C(=C/c2ccccc2)S3)CC1	none
CC(O)CN(C)CC/C=C1/c2ccccc2CSc2ccccc21 (configuration not stated)	M1 antag 63
COc1ccc(/C=N/NC(=O)c2nnn(-c3nonc3N)c2-c2cccc(OC)c2)cc1	M1 ag 38.5
CCCCN1C(=N)N([C@@H](CCC)CN2CCC[C@H]2CN2C(N)=NC[C@H]2CC(C)C)C[C@H]1Cc1ccccc1	none
C#CCOCCOCCOCCNc1nc(N2CCN(C(=O)[C@H](CCCCN)n3cc(CN)nn3)CC2)nc(N2CCN(C(=O)[C@H](CCC(=O)O)n3cc([C@@H](N)CCSC)nn3)CC2)n1	none
C#CCN(C)CC/C=C1\c2ccccc2CSc2ccccc21	CHRM5 antagonist 37, M1 antag 79
Cc1cccc(NCC(=O)N/N=C\c2ccc[nH]2)c1	none
NS(=O)(=O)c1ccc(CCNCc2cc(Br)ccc2OCc2ccccc2F)cc1	CHRM5 antagonist 28
CCCCn1c(N)c(N(Cc2ccccc2OC)C(=O)C(C)C)c(=O)[nH]c1=O	none
C=C1C(=O)[C@]23C[C@H]1CCC2[C@@]1(C)C(C[C@@H]3O)[C@](C)(C(=O)OC)CC[C@@H]1OC(C)=O (some centres not stated)	M1 antag 52.0
CCN(CC(=O)Nc1ccccc1C(F)(F)F)C(=O)c1ccccc1Sc1ccccc1C#N	none
COc1cc(S(=O)(=O)Nc2ccccc2C(=O)N2CCCC2)ccc1NC(C)=O	none
COc1cccc(-c2ccc(NC(=O)C3CCCN(Cc4cnc(C)n4C)C3)cc2)c1 (configuration not stated)	none
c1ccc(N2CC[N+]3(CCCC3)CC2)nc1	M1 antag 54
Cc1ccccc1OCC(=O)Nc1ccc2c(c1)C(=O)N(CCC(=O)O)C2=O	CHRM1 PAM 26
CCc1nnc(SCC(=O)Nc2ccccc2)n1CC1CCCO1 (configuration not stated)	none
Cc1nc(N)sc1-c1csc(Nc2cccc(C(=O)O)c2)n1	none
CN(CC(=O)Nc1cccc(F)c1)CC(=O)Nc1cc(S(=O)(=O)N2CCOCC2)ccc1Cl	none
Cc1ccccc1CN1CCN(CC2CC3C=CC2C3)CC1 (configuration not stated)	M1 antag 54.0
Cc1ccc(-c2c(C)sc3nc(CN4CCN(CC(=O)NC5CC5)CC4)[nH]c(=O)c23)cc1	none
O=C(/C=C/c1ccco1)NCc1ccco1	none
